Only some compounds are listed: those with a hit (about 3.7% of all), similar ones and a draw of the others.
KCNQ1 pot: potentiators or activators of KCNQ1 channel, primary screen, cell-based, thallium flux, high-throughput. AID 2648, 2010. hit rate 0.35% among 310,000. B-score at 10 µM. Potassium voltage-gated channel subfamily KQT member 1 (Homo sapiens), P51787. CHO-K1 KCNQ1, thallium flux FluxOR fluorescence; hits give high values;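 active means fluorescence ratio B-score, a plate-corrected score, at least three library SD, with initial intensity B-score within 5 SD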
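Medium – assay buffer, equal DMSO in all wells · Material – CHO-K1 cell line with stable KCNQ1 potassium channel expression · Signal – kinetic FluxOR thallium fluorescence, 10-s 1-Hz baseline, 110-s post-stimulus read · Compound – single concentration per compound, DMSO matched to controls · Schedule – 37 °C overnight plating, 90-min dark dye load, 20-min compound pretreatment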
Kir21 inh: inhibitors of mouse Kir2.1 inward-rectifier potassium channel | B-score at 10 µM | hit rate 0.85% among 310,000 | HEK293-Kir2.1, FluxOR thallium flux fluorescence; hits give low values;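 active means fluorescence ratio B-score at or below minus 3 SD of library scores, with starting-brightness B-score within 2 SD, cut at about -4.2 in these data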;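 further: channel flux triggered by added potassium and thallium sulfate stimulus; B-score of peak minus minimum fluorescence over baseline after thallium stimulus; more negative B-score means stronger Kir2.1 block with less thallium influx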
KCNQ1 block: inhibitors of human KCNQ1 channel, primary screen, cell-based, thallium flux, high-throughput. Potassium voltage-gated channel subfamily KQT member 1 (Homo sapiens), P51787. CHO-K1 KCNQ1, FluxOR thallium flux fluorescence; hits give high values. B-score at 10 µM. hit rate 1.3% among 310,000. AID 2642, 2010;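 active means compounds whose thallium flux B-score, printed positive for inhibition, exceeds three library SD while starting fluorescence stays within three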;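 further: channel opened by potassium depolarization with thallium stimulus after 20 min compound exposure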
KCNK3 inh: human KCNK3 channel inhibitors, primary screen, CHO cells, FluxOR thallium flux, B-score | Potassium channel subfamily K member 3 (Homo sapiens), O14649 | FluxOR fluorescence; hits give low values | B-score at 10 µM | hit rate 0.84% among 340,000 | AID 602410, 2012;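 active means B-score under library mean minus 4 SD, starting fluorescence ratio at most library mean plus 5 SD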;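 further: more negative B-score means stronger inhibition of thallium flux through KCNK3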
hERG protect: hERG rescue from dofetilide block, primary screen, cell-based, CHO-hERG, FluxOR thallium flux, dofetilide IC70; dofetilide IC70 present; hit rate 0.51% among 310,000; AID 1511, 2009; activation (rescue from dofetilide block), less the hit threshold, % at 10 µM;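 active means activation above the mean of controls blocked by dofetilide plus 5 SD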;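 further: thallium influx through hERG after potassium depolarization seen as dye fluorescence rise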
KCNK9 block: KCNK9 potassium channel inhibitors, primary screen, HEK293 cells, thallium flux | AID 488922, 2010 | Potassium channel subfamily K member 9 (Homo sapiens), Q9NPC2 | FluxOR thallium flux fluorescence; hits give low values | B-score at 10 µM | hit rate 1.2% among 310,000;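 active means ratio B-score over 3 SD below the library mean, with starting fluorescence within 5 SD of its mean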;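 further: negative B-score means less thallium flux so channel inhibition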
Target sequence (Q9NPC2 whole entry, looked up): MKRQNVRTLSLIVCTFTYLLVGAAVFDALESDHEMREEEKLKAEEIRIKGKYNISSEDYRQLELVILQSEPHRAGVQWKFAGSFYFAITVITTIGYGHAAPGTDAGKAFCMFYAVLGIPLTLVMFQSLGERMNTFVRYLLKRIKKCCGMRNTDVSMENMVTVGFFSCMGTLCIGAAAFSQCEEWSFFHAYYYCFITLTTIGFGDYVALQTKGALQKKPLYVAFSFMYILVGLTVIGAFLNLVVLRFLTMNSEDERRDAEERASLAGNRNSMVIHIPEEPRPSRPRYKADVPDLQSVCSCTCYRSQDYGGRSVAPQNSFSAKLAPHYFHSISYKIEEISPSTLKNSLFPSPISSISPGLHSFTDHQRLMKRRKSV
Numbers stand for hits; n = inactive; x = no result given.

SMILES	KCNQ1 pot	Kir21 inh	KCNQ1 block	KCNK3 inh	hERG protect	KCNK9 block
CC1(c2nnc(-c3cccc(Cl)c3)o2)CC(c2ccccc2Br)=NO1 (configuration not stated)	n	n	n	n	n	n
O=C(CNC(=O)c1ccc2ccccc2c1)NC1CCCCC1	x	x	x	n	x	x
COc1ccc(N=C2S/C(=C\c3ccc(OC(C)C(=O)O)c(OC)c3)C(=O)N2CCc2c[nH]c3ccccc23)cc1 (configuration not stated)	n	n	11	n	n	n
CCN(CC)CCNc1ncnc2c1sc1nc(N3CCCC3)c3c(c12)CC(C)(C)OC3	8	n	n	n	n	n
COc1ccc(CNC(=O)c2csc(Cc3ccccc3)n2)cc1	n	n	n	n	n	n
Cc1nn2c(NCC(C)C)c3c(nc2c1-c1ccccc1)CCC3	n	n	n	n	n	n
COc1ccc(OC)c(C(=O)c2coc3cc(Br)c(O)c(Br)c23)c1	n	n	n	n	n	-7.56
Cc1ccc(/C=C/C(=O)c2ccccc(=O)c2O)c(C)c1	19	n	n	n	25.6	n
CON/C=N/C(=S)Nc1ncc(C(F)(F)F)cc1Cl	51	n	n	n	15	n
CC(C)Cn1c(SCC(=O)c2ccc(Cl)s2)nnc1-c1ccco1	n	-9.37	n	n	n	n
O=C1Nc2ccc(Cl)cc2[C@@](C#CC2CC2)(C(F)(F)F)O1	n	n	n	x	n	-8.66
N#CC1=C(SCc2ccccc2)NC(=O)CC1c1ccc(O)cc1 (configuration not stated)	n	-4.4	n	n	n	n
CCCCn1c(=N)n(CC(O)COc2cccc(C)c2)c2ccccc21 (configuration not stated)	n	-5.2	7	n	n	n
C=CCn1c(C(CC)CC)nc2ccccc21	n	n	n	n	n	n
Cc1ccc(C2=NN(CC(=O)NCCC(C)C)C(=O)CC2)cc1	n	n	n	n	n	n
COc1ccc(Nc2cc(C)c3c(O)cccc3n2)cc1	n	-13	n	n	n	n
CCN(CC)CCCNC(=O)C1c2ccccc2Oc2ccccc21	n	n	n	n	n	n
O=C(CCCN1C(=O)C(c2ccccc2)Oc2cccnc21)NCc1ccc(F)cc1 (configuration not stated)	n	n	n	n	n	n
COc1ccccc1CC(=O)Nc1cc2oc3ccccc3c2cc1OC	n	n	n	n	n	-6.94
CCCNC(=O)c1ccc(N2CCC3(CC2)CC(c2ccccc2)=NO3)c(NC(=O)c2cccc(C)c2)c1	n	n	n	n	n	n
COC(=O)C1=C(C)N(Cc2ccccc2)C(=O)N[C@H]1c1cccc(F)c1	n	n	n	n	n	n
Cc1ccc(-c2nn(-c3ccccc3)cc2C2SCC(=O)N2Cc2ccccc2)o1 (configuration not stated)	n	n	7	n	n	n
CC1CCC(n2c(=S)[nH]c3ccccc3c2=O)CC1 (configuration not stated)	56	n	n	n	18	n
CC(=O)OCc1c(C(F)(F)F)nn(C)c1Sc1ccccc1	n	n	n	n	n	n
CC1(C)Cc2cccc(OCC(=O)NCCOc3ccccc3)c2O1	n	n	n	n	n	n
SMILES	KCNQ1 pot	Kir21 inh	KCNQ1 block	KCNK3 inh	hERG protect	KCNK9 block
O=C(c1ccncc1)N1N=C(c2ccc(Br)cc2)CC1c1ccccc1O (configuration not stated)	n	n	n	n	n	n
COc1ccccc1N1N=C(c2ccc([N+](=O)[O-])cc2)CC1c1ccccc1 (configuration not stated)	n	n	12	n	n	n
NC(=O)c1cccc2c1C(=O)N(C1CCCCC1)C2	n	n	n	n	n	n
CCc1ccc2c(Cl)c(C(=O)N/N=C/c3c[nH]c4ccccc34)sc2c1	n	n	6	n	n	n
COc1ccc(N2CCN(C(=O)C(Cc3ccccc3)NC(=O)c3ccccc3)CC2)cc1 (configuration not stated)	x	x	x	n	x	x
N#CC(C#N)=C(Nc1ccc(F)cc1)SCc1cccc(Br)c1	n	n	7	n	n	n
COc1ccccc1CN(C)C(=O)c1sccc1-c1ccccc1	n	-5.4	n	n	n	n
Fc1ccc(C(c2ccc(F)cc2)N2CCN(C/C=C/c3ccccc3)CC2)cc1	n	n	8	n	n	n
O=C1C=CC(=O)C(C2=C3C(=O)N(CCc4ccccc4)CC(=O)N3CCC2)=C1	n	-7	n	x	n	n
O=C(NC(NNc1ccc([N+](=O)[O-])cc1)(C(F)(F)F)C(F)(F)F)c1ccccc1Cl	n	n	n	n	n	n
CCCCOc1ccc(CSC(=N)N)cc1Cl	n	-12	n	n	n	n
CCC(C)NC(=O)c1ccc(C)c(NC(=O)C2=C(C)OCCS2)c1 (configuration not stated)	n	n	n	n	n	n
CC1(c2ccc([N+](=O)[O-])cc2)CC(C)(C)N(C(=O)c2ccccc2)c2ccccc21 (configuration not stated)	n	n	6	x	n	n
O=C(NC(=S)Nc1ccc(N2CCCCC2)cc1)c1ccco1	9	n	n	n	5.6	n
COc1ccc(-c2nc(C#N)c(NC(C)C)o2)cc1	n	n	n	n	n	n
COc1ccc(S(=O)(=O)NC2(C(F)(F)F)N=C(c3ccccc3)NC2=O)cc1 (configuration not stated)	n	n	n	n	n	-7.9
CCOc1cccc(CNCCO)c1OCc1ccc(Cl)cc1Cl	n	-6.1	n	n	n	n
O=c1c(-c2ccccc2)[n+]([O-])c2ccccc2n1O	n	n	n	n	13	n
Cc1cc(C)nc(NC2=NCCN2C(=S)Nc2c(C)cccc2C)n1	n	n	n	n	n	n
Cc1cc(Nc2ccc3c(c2)OCCO3)c2cc(Cl)ccc2n1	n	-5.2	n	n	n	n
Cc1ccc(C)c2sc(NC(=O)c3ccc(N4CCCCC4)c([N+](=O)[O-])c3)nc12	n	n	n	n	n	-7.8
CC(C)N(C(=O)[C@H]1CC(CC(=O)NC(C)(C)C)C(=O)N2CCc3c([nH]c4ccccc34)[C@]12C)C(C)C (some centres not stated)	x	x	x	n	x	x
COc1ccc(C)cc1NC(=O)C(OC(=O)CNC(=O)c1ccc(Oc2ccccc2)cc1)c1ccccc1 (configuration not stated)	n	n	n	n	n	-7.94
CCc1ccc(NC(=O)C(=O)NCC2CCCN2S(=O)(=O)c2cccs2)cc1 (configuration not stated)	n	n	n	n	n	n
COc1ccc(CC(=O)Nc2ccccc2N2CCOCC2)cc1OC	n	n	n	n	n	n
C=CCN(Cc1cccs1)C(=O)CN1CCN(S(=O)(=O)c2ccc3c(c2)OCCCO3)CC1	x	x	x	n	x	x
CCCOc1ccccc1OCC(=O)N1CCN(S(=O)(=O)c2ccc(Cl)cc2)CC1	x	x	x	n	x	x
